Cav3 T inh – inhibitors of human Cav3.2 T-type calcium channel | O95180 | Cav3.2-expressing cells, Fluo-4 calcium fluorescence FDSS; stronger effect = lower value | B-score at 10 µM | hit rate 4% among 100,000 | AID 449739;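 active = single-dose well whose peak fluorescence ratio is a statistical outlier from its plate by either plate-standardised score or position-corrected B-score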
CYP2C19 act – cytochrome P450 2C19 (human) activation. activation factor at 5 µM. P33261. recombinant CYP2C19, luciferin-H EGE luminescence; stronger effect = higher value; 0 = fully inhibited enzyme, 1 = untreated enzyme. 96,000 tested, under 10 active;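 active = activation factor of at least 2 at 5 µM in the primary screen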;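 note: 0 = wells with 2.5 mM tranylcypromine and 1 = vehicle-only wells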
CYP2C9 act – activators of human CYP2C9. activation factor at 5 µM. recombinant CYP2C9, luciferin-H conversion, luminescence; stronger effect = higher value; factor 1 = untreated enzyme, 0 = blocked. hit rate 1.4% among 96,000. P11712;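 active = activation factor of 2 or more for CYP2C9 at a 5 µM dose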;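 note: 0 = sulfaphenazole-blocked wells and 1 = vehicle-only wells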
Target sequence (P11712 whole entry, looked up): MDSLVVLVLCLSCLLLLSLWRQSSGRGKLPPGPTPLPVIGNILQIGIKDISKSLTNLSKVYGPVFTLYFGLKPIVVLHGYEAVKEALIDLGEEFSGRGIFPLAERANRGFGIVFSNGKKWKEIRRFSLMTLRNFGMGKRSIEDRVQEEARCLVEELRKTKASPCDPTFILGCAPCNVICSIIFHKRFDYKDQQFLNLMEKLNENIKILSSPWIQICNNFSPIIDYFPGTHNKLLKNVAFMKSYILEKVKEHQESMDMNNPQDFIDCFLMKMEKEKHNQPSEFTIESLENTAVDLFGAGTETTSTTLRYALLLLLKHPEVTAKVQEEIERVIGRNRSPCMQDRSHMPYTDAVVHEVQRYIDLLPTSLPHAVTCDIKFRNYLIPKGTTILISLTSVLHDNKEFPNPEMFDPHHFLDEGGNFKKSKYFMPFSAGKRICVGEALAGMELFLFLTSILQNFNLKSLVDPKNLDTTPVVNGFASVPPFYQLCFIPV
CYP2C19 inhib – human CYP2C19 inhibition. P33261. CYP2C19 Supersomes, luciferin-H EGE luminescence, 30 min. inhibition, % at 5 µM. hit rate 21% among 96,000;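 active = CYP2C19 inhibition above a set limit at 5 µM in the primary screen, cut at about 50% in these data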;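 note: plate controls were negative control wells for no effect and 2.5 mM tranylcypromine positive control for full effect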
HIV Rev-RRE inh – HIV Rev-RRE protein-RNA interaction inhibition; Rev peptide-RRE RNA binding, FRET; hit rate 0.79% among 97,000; inhibition, % at 8 µM; P05866; AID 704;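 active = inhibition above the screen-wide mean plus 3 SD, cut at about 35% in these data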;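 note: 0% = median DMSO wells and 100% = median Neomycin B control wells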
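Test system: labelled RRE RNA duplex and labelled Rev peptide. Times: 5 min compound–RNA preincubation, then 15 min with peptide, 25 °C. Doses: single-dose 8 µM. Measured by: FRET, excitation 480 nm, emission 540 nm donor and 671 nm acceptor. Measure: % inhibition of FRET ratio versus controls.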
CYP2C9 inhib – blocks human cytochrome P450 2C9; CYP2C9 Supersomes, luciferin-H conversion, luminescence; inhibition, % at 5 µM; hit rate 20% among 96,000;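 active = blocking of liver enzyme CYP2C9 beyond about 50% at 5 µM, limit read from the data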
* marks the source's active call; other numbers are inactive results; nt = not tested or not shown. Most compounds without a hit are left out; they make up all but 27% or so of the library.

SMILES	Cav3 T inh	CYP2C19 act	CYP2C9 act	CYP2C19 inhib	HIV Rev-RRE inh	CYP2C9 inhib
CCOC(=O)c1ccc(S(=O)(=O)NC2CCCCCCC2)n1C	nt	0.5	0.1	53*	12	85*
O=C(c1cc(S(=O)(=O)N2CCCCC2)c(Cl)cc1N1CCOCC1)N1CCOCC1	0.55	1	0.8	1	2	18
CC(=O)Nc1cccc(C(=O)NC(C)c2ccc(S(N)(=O)=O)cc2)c1 (configuration not stated)	0.25	1.1	0.9	-6	8	7
CC1(C)Cc2ccccc2C(N)=C1C#N	0.48	0.1	0.2	94*	2	78*
CC1(C)CC(=O)C2=C(C1)NC(SCC(=O)Nc1ccccc1)=C(C#N)C21CCCCC1	0.011	0.5	0.5	47	7	48
O=C(c1ccccc1)c1c[nH]c2cc3c(cc2c1=O)OCCO3	0.78	nt	nt	nt	4	nt
CCOC(=O)C(C)Sc1nc(-c2ccco2)cc(C(F)(F)F)c1C#N (configuration not stated)	-1.6	0.9	0.8	7	15	20
O=C(NCC1CCCO1)C1CCCN(Cc2cnn(-c3ccccc3)c2-n2cccc2)C1 (configuration not stated)	2.8	0.9	0.6	10	-3	35
CCN(CCCNC(=O)CCc1nc(-c2ccc(OC)cc2)no1)c1cccc(C)c1	-8.8*	0.1	0.1	93*	5	87*
c1ccc(-c2nnc(SCc3nc4ccccc4[nH]3)n2Cc2ccco2)nc1	0.013	0.5	0.1	51*	2	90*
CCCCNc1cc(C)oc(=O)c1C(C)=O	-0.0017	1.1	1.1	-12	0	-14
CC1(C)NC(=O)N(CCOCCOc2c(Cl)cc(Cl)cc2Cl)C1=O	0.1	0.4	0.6	56*	3	40
CCn1nnnc1SCC(=O)c1ccc(NC(C)=O)cc1	1.1	0.9	0.8	13	4	22
CSc1ccc2nnc(-c3cccc(F)c3)n2n1	-0.41	0.8	0.7	15	5	28
COC(=O)/C=C/CSC1=N/C(=C/c2ccc(-n3cncn3)cc2)C(=O)N1	0.34	1	0.7	2	5	25
COc1ccc(C(O)(C(=O)NNc2ccc(C)cc2)c2cccs2)cc1 (configuration not stated)	-0.14	0.2	0.8	77*	5	24
O=C(NCC1CCCCC1)C1CCN(C(=O)NC2CCCCC2)CC1	0.03	0.8	0.6	20	0	37
CCOc1cc(C2NC(=O)NC(C)=C2C(=O)OCc2ccccc2)ccc1O (configuration not stated)	-0.037	0.4	0.3	59*	3	71*
S=c1[nH]nc(CSCc2ccccc2Cl)n1-c1ccccc1	-0.51	0.3	0.2	72*	0	76*
Nc1ccccc1N1CCOCC1	0.072	1	1	1	7	4
O=C(Nc1ccc(S(=O)(=O)N2CCCCCC2)cc1)C1CCCO1 (configuration not stated)	1.4	0.8	0.6	16	1	38
O=C(NC(Cc1ccccc1)c1ccc2c(c1)OCCCO2)c1ccc(F)cc1 (configuration not stated)	-1.3	0.4	0.1	64*	3	90*
CNC(=O)C1CC(=O)N(Cc2ccc3c(c2)OCO3)C(=Nc2ccc(OC)cc2)S1 (configuration not stated)	-0.28	0.4	0.7	56*	4	35
COc1ccc(OC)c(NC2c3ccccc3C(=O)N2Cc2ccc3c(c2)OCO3)c1 (configuration not stated)	-3.5	0.6	0.6	43	3	42
COc1ccccc1OC(C)C(=O)Nc1nc(-c2ccc(S(=O)(=O)N3CCOCC3)cc2)cs1 (configuration not stated)	-2.7	0.6	0.1	37	-2	93*
CN(C)CCCNC(=O)c1ccc(Cl)c(S(=O)(=O)N(C)c2ccccc2)c1	0.4	0	1	97*	5	-5
O=C(Nc1ccccn1)c1ccc2ccccc2n1	-0.9	1	1	-1	4	3
CN(Cc1ccccc1)Cc1nc2c(c(=O)n(C)c(=O)n2C)n1Cc1ccc(Cl)cc1	nt	0.8	0.5	22	8	50*
CC(C)CC(=O)NC(NCC1CCCO1)C(Cl)(Cl)Cl (configuration not stated)	0.34	0.4	0.7	57*	4	32
COc1ccc(C(O)c2nccn2Cc2ccccc2)cc1OC (configuration not stated)	0.53	0.6	1.1	41	10	-8

Source: PubChem (several laboratories)
